Series [1] is described as follows: Distribution coefficient at pH 7.4. Format: physicochemical. Conditions: RP-HPLC, read-out: Log Kw. Put shortly: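 Log Kw read as log D by HPLC in 20 mM MOPS buffer, pH 7.4, on an LC-ABZ column ([…]) fitted with an LC-ABZ precolumn (20x46 mm).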
Series [2] has as its target T1, Renin (Homo sapiens, UniProt P00797).
T1 sequence (P00797 whole entry): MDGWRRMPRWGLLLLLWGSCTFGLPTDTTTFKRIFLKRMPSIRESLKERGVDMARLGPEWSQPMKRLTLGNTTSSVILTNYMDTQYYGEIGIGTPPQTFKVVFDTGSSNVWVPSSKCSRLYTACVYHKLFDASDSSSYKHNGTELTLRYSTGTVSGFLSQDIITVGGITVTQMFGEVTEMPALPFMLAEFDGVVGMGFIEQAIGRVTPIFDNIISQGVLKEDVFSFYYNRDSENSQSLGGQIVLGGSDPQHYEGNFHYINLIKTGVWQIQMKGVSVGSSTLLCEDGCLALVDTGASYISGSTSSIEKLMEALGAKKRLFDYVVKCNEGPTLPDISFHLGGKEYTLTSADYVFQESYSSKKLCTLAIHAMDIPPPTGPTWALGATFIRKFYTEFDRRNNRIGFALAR
Put plainly: Inhibitory activity against human plasma renin. In kind it is cell-free.

For series [3], the target named is T1, Renin. Kind of series: Inhibitory activity against purified recombinant human renin.

This note sets out measurements from ChEMBL document CHEMBL1131714, “Piperidine-renin inhibitors compounds with improved physicochemical properties” (Bioorg Med Chem Lett, 1999).

For orientation: IC50 means the concentration that gives 50% inhibition. For `COc1ccccc1COCCCOc1ncc([C@H]2CCNC[C@@H]2OCc2cc(OC)c3ccccc3c2OC)cn1` (racemic), the chromatographic logD in series [1] was determined as 4.1. Also, the values for the IC50 against Renin [2] and at Renin [3] were 160 nM and 10 nM, respectively.
Taken in the same sequence, the figures for `c1ccc(COCCCOc2ccc([C@H]3CCNC[C@@H]3OCc3ccc4ccc(OCCN5CCOCC5)cc4c3)cc2)cc1` (racemic) were 5.6, 130 nM and 12 nM.
In the case of `c1ccc(COCCCOc2ccc([C@H]3CCNC[C@@H]3OCc3ccc4cccnc4c3)cc2)cc1` (racemic), the IC50 against Renin [2] was found to be 810 nM; on Renin [3] it was 12 nM.
`c1ccc(COCCCOc2ccc([C@H]3CCNC[C@@H]3OCc3ccc4c(c3)NCCC4)cc2)cc1` (racemic): the IC50 at Renin [2] is 330 nM; at Renin [3], 5.1 nM.
With `O[C@H]1CNC[C@H](OCc2ccc3ccccc3c2)[C@H]1c1ccc(OCCCOCc2ccccc2)cc1` (racemic), the IC50 at Renin [2] is 10000 nM; on Renin [3], 9 nM.
For `COc1ccccc1COCCCOc1ccc([C@H]2CCNC[C@@H]2OCc2cc(OC)c3ccccc3c2OC)cc1` (racemic), the chromatographic logD in series [1] turned out to be 5.4. Besides, the IC50 on Renin [2] stood at 12 nM; at Renin [3], 0.087 nM.
With `c1ccc(COCCCOc2ccc([C@H]3CCNC[C@@H]3OCc3ccc4ccccc4c3)cn2)cc1` (racemic), the chromatographic logD in series [1] came to 5.1. For the same molecule, the IC50 against Renin [2] came out at 7100 nM; at Renin [3], 590 nM.
With `COc1ccccc1COCCCOc1ccc([C@H]2CCNC[C@@H]2OCc2ccc3cccnc3c2)cc1` (racemic), the IC50 against Renin [2] came to 160 nM; at Renin [3], 4 nM.
As to `c1ccc(COCCCOc2ccc([C@H]3[C@H](CSc4ccncc4)CNC[C@@H]3OCc3ccc4ccccc4c3)cc2)cc1` (racemic), the chromatographic logD in series [1] came to 5.8. In addition, the IC50 against Renin [2] amounted to 490 nM; at Renin [3], 0.4 nM.
For the molecule `COc1ccccc1COCCCOc1ccc([C@H]2CCNC[C@@H]2OCc2ccc3c(c2)NCCC3)cc1` (racemic), the chromatographic logD in series [1] amounted to 3.8. Besides, the IC50 against Renin [2] turned out to be 37 nM; on Renin [3] it was 0.67 nM.
In the case of `O=S(=O)(O)OC[C@@H]1CNC[C@H](OCc2ccc3ccccc3c2)[C@H]1c1ccc(OCCCOCc2ccccc2)cc1` (racemic), the results for the IC50 at Renin [2] and at Renin [3] were 1900 nM and 2.3 nM, respectively.
Taken in the same sequence, the figures for `c1ccc(COCCCOc2ccc([C@H]3[C@H](COCCN4CCOCC4)CNC[C@@H]3OCc3ccc4ccccc4c3)cc2)cc1` (racemic) were 160 nM and 3.3 nM.
The like results for `c1ccc(COCCCOc2ccc([C@H]3[C@H](Cn4cncn4)CNC[C@@H]3OCc3ccc4ccccc4c3)cc2)cc1` (racemic) were, in that order, 190 nM and 0.92 nM.
The like results for `c1ccc(COCCCOc2ccc([C@H]3CCNC[C@@H]3OCc3ccc4ccccc4c3)cc2)cc1` (racemic) were, in that order, 1300 nM and 5 nM.
Turning to `c1ccc(COCCCOc2ncc([C@H]3CCNC[C@@H]3OCc3ccc4ccccc4c3)cn2)cc1` (racemic), in series [1], the chromatographic logD was 4.4. Besides, the IC50 on Renin [2] is 8200 nM; at Renin [3], 820 nM.
Taken in the same sequence, the figures for `COc1ccccc1COCCCOc1ccc([C@H]2CCNC[C@@H]2OCc2ccc3ccc(=O)[nH]c3c2)cc1` (racemic) were 3.9, 110 nM and 8 nM.
Consider `O[C@@H]1CNC[C@H](OCc2ccc3ccccc3c2)[C@H]1c1ccc(OCCCOCc2ccccc2)cc1` (racemic), for which the chromatographic logD in series [1] came out at 4.9. The IC50 against Renin [2] amounted to 1400 nM; at Renin [3] it was 6.4 nM.
Turning to `COc1ccccc1COCCCOc1ccc([C@H]2CCNC[C@@H]2OCc2cc(OC)c3ccccc3c2OC)cn1` (racemic), the chromatographic logD in series [1] was 4.7. In addition, the IC50 amounted to 110 nM on Renin [2] and 0.5 nM at Renin [3].
`c1ccc(COCCCOc2ccc([C@H]3CCNC[C@@H]3OCc3ccc4cc(OCCN5CCOCC5)ccc4c3)cc2)cc1` (racemic): the figures for the IC50 against Renin [2] and on Renin [3] were 1400 nM and 22 nM, respectively.
Turning to `c1ccc(COCCCOc2ccc([C@@H]3[C@@H](OCc4ccc5ccccc5c4)CNC[C@H]3OCCN3CCOCC3)cc2)cc1` (racemic), the results for the IC50 at Renin [2] and on Renin [3] were 380 nM and 1.8 nM, respectively.
